From ChEMBL document CHEMBL1135910, “Beta-C-mannosides as selectin inhibitors” (J Med Chem, 2002)

Target: Alpha-1-acid glycoprotein 1 (Homo sapiens, UniProt P02763)
Assay: Ability to inhibit the binding of E-selectin to human recombinant AGP (alpha-1 acid glycoprotein) in a E-selectin assay
In short: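 ELISA read-out. Soluble E-selectin binding to human recombinant AGP bearing five sLex per molecule. Compounds screened at 5 mM, with percent inhibition recorded.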

Chain of Alpha-1-acid glycoprotein 1 (P02763 whole entry): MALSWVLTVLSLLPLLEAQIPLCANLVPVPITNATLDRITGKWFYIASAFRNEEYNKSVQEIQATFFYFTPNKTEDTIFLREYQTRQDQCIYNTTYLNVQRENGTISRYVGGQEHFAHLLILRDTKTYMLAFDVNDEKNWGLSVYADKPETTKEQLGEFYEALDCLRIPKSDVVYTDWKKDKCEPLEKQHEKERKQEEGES

Row | Inhibition [%] | IC50 [mM] | Structure (SMILES)
1 | 45 |  | O=C(O)CC[C@H](NC(=O)CC1OC(CNC(=O)CC(=O)Nc2ccc(Cl)cc2Cl)C(O)C(O)C1O)C(=O)O (stereo not given in full)
2 | 42 |  | Cc1ccc(COc2ccsc2C(=O)NCC2OC(CC(=O)N[C@@H](CCC(=O)O)C(=O)O)C(O)C(O)C2O)cc1 (stereo not given in full)
3 |  | 5 | C[C@@H](NC(=O)c1ccccc1C(=O)NCC1OC(CC(=O)N[C@@H](CCC(=O)O)C(=O)O)C(O)C(O)C1O)c1ccccc1 (stereo not given in full)
4 | 43 |  | CC(C)(C)c1ccc(COc2ccsc2C(=O)NCC2OC(CC(=O)N[C@@H](CCC(=O)O)C(=O)O)C(O)C(O)C2O)cc1 (stereo not given in full)
5 |  | 8 | CC(=O)N[C@H]1[C@H]([C@H](O)[C@H](O)CO)O[C@@](O[C@H]2[C@@H](O)[C@@H](CO)O[C@@H](O[C@@H]([C@H](O[C@@H]3O[C@@H](C)[C@@H](O)[C@@H](O)[C@@H]3O)[C@H](C=O)NC(C)=O)[C@H](O)CO)[C@@H]2O)(C(=O)O)C[C@@H]1O [SIALYL LEWIS X]
